Activity calls are given as the source filed them. No cut-off for these calls is given here.
Experiments:
BT-474 = assay: Cytotoxicity against human BT-474 cells assessed as reduction in cell viability incubated for 48 hrs by MTT assay; type: functional, cell-based; details: BT-474, 48 h
In short: (§1)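 Cancer cell lines were exposed to drug for 48 h, and the 50% inhibitory concentration was determined. Values are averages of three individual experiments. A549, HCT-116, BT-474 and MDA-MB-231 are human lines; B16F10 is a murine melanoma line.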

HCT-116 [1] = assay: Induction of apoptosis in human HCT-116 cells assessed as necrotic cells at 2.5 uM incubated for 48 hrs by annexin-V and propidium iodide staining based flow cytometry analysis (reference value: 0.36 %); type: functional
HCT-116 [2] = assay: Inhibition of colony formation in human HCT-116 cells incubated for 10 days by crystal violet staining based assay; type: functional, cell-based; details: dose microM 0.25-1, time 10.0 day
In short: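 HCT-116 cells exposed in medium to 0.25, 0.5 and 1 μM over 10 days to allow colonies to form. Colonies visualised by crystal violet staining and counted relative to untreated control cells.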

HCT-116 [3] = assay: Induction of apoptosis in human HCT-116 cells assessed as condensed DNA at 0.5 to 2.5 uM incubated for 48 hrs by DAPI staining based fluorescence microscopic analysis; type: functional, cell-based; details: dose microM 0.5-2.5, time 48.0 hrs
In short: (§2)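 Nuclear morphology was imaged by fluorescence microscopy using a DAPI filter at 200×; untreated cells served as control.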

HCT-116 [4] = assay: Induction of apoptosis in human HCT-116 cells assessed as early apoptotic cells at 2.5 uM incubated for 48 hrs by annexin-V and propidium iodide staining based flow cytometry analysis (reference value: 1.87 %); type: functional
HCT-116 [5] = assay: Induction of apoptosis in human HCT-116 cells assessed as necrotic cells at 0.5 uM incubated for 48 hrs by annexin-V and propidium iodide staining based flow cytometry analysis (reference value: 0.36 %); type: functional
HCT-116 [6] = assay: Induction of mitochondrial membrane potential loss in human HCT-116 cells assessed as cells with hyperpolarized mitochondria by measuring decrease in J-aggregates red fluorescence intensity at 2.5 uM incubated for 48 hrs by JC1 staining based flow cytometry analysis (reference value: 86.42 %); type: functional; set-up: scale not given: the % may be the effect or the level left
HCT-116 [7] = assay: Cytotoxicity against human HCT-116 cells assessed as reduction in cell viability at 0.5 to 2.5 uM incubated for 48 hrs by phase contrast microscopy; type: functional, cell-based; details: dose microM 0.5-2.5, time 48.0 hrs
MDA-MB-231 = assay: Cytotoxicity against human MDA-MB-231 cells assessed as reduction in cell viability incubated for 48 hrs by MTT assay; type: functional, cell-based; details: MDA-MB-231, 48 h; in short: as §1
B16-F10 = assay: Cytotoxicity against mouse B16-F10 cells assessed as reduction in cell viability incubated for 48 hrs by MTT assay; type: functional, cell-based; details: B16-F10, 48 h; in short: as §1
HCT-116 [8] = assay: Induction of mitochondrial membrane potential loss in human HCT-116 cells assessed as cells with depolarized mitochondria by measuring increase in J-monomer green fluorescence intensity at 1 uM incubated for 48 hrs by JC1 staining based flow cytometry analysis (reference value: 12.53 %); type: functional
HCT-116 [9] = assay: Induction of cell cycle arrest in human HCT-116 cells assessed as S phase at 1 uM incubated for 48 hrs by propidium iodide based flow cytometry analysis (reference value: 7.8 %); type: functional
HCT-116 [10] = assay: Induction of cell cycle arrest in human HCT-116 cells assessed as G0/G1 phase at 1 uM incubated for 48 hrs by propidium iodide based flow cytometry analysis (reference value: 28.2 %); type: functional
HCT-116 [11] = assay: Induction of apoptosis in human HCT-116 cells assessed as late apoptotic cells at 2.5 uM incubated for 48 hrs by annexin-V and propidium iodide staining based flow cytometry analysis (reference value: 1.48 %); type: functional
HCT-116 [12] = assay: Induction of mitochondrial membrane potential loss in human HCT-116 cells assessed as cells with depolarized mitochondria by measuring increase in J-monomer green fluorescence intensity at 0.5 uM incubated for 48 hrs by JC1 staining based flow cytometry analysis (reference value: 12.53 %); type: functional
HCT-116 [13] = assay: Induction of cell cycle arrest in human HCT-116 cells assessed as S phase at 0.5 uM incubated for 48 hrs by propidium iodide based flow cytometry analysis (reference value: 7.8 %); type: functional
HCT-116 [14] = assay: Cytotoxicity against human HCT-116 cells assessed as induction of cell morphological changes at 0.5 to 2.5 uM incubated for 48 hrs by phase contrast microscopy; type: functional, cell-based; details: dose microM 0.5-2.5, time 48.0 hrs
HCT-116 [15] = assay: Induction of apoptosis in human HCT-116 cells assessed as micronuclei formation at 0.5 to 2.5 uM incubated for 48 hrs by DAPI staining based fluorescence microscopic analysis; type: functional, cell-based; details: dose microM 0.5-2.5, time 48.0 hrs; in short: as §2
HCT-116 [16] = assay: Induction of apoptosis in human HCT-116 cells assessed as viable cells at 1 uM incubated for 48 hrs by annexin-V and propidium iodide staining based flow cytometry analysis (reference value: 96.29 %); type: functional; details: read-out: Activity
HCT-116 [17] = assay: Induction of cell cycle arrest in human HCT-116 cells assessed as sub-G1 phase at 2.5 uM incubated for 48 hrs by propidium iodide based flow cytometry analysis (reference value: 2.1 %); type: functional
HCT-116 [18] = assay: Induction of apoptosis in human HCT-116 cells assessed as increase in DNA breakdown incubated for 24 hrs by acridine orange staining based microscopic analysis; type: functional, cell-based; details: dose microM 0.5-2.5, time 24.0 hrs
In short: (§3)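 HCT-116 cells were incubated at 0.5, 1.0 and 2.5 µM for 24 h and stained with acridine orange. Green fluorescence (excitation 480-490 nm), chromatin distribution and blebbing were inspected microscopically at 200× against untreated controls.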

HCT-116 [19] = assay: Induction of cell cycle arrest in human HCT-116 cells assessed as sub-G1 phase at 0.5 uM incubated for 48 hrs by propidium iodide based flow cytometry analysis (reference value: 2.1 %); type: functional
HCT-116 [20] = assay: Cytotoxicity against human HCT-116 cells assessed as reduction in cell viability incubated for 48 hrs by MTT assay; type: functional, cell-based; details: HCT-116, 48 h; in short: as §1
HCT-116 [21] = assay: Induction of apoptosis in human HCT-116 cells assessed as irregular distribution of chromatin at 0.5 to 2.5 uM incubated for 24 hrs by acridine orange staining based microscopic analysis; type: functional, cell-based; details: dose microM 0.5-2.5, time 24.0 hrs; in short: as §3
HCT-116 [22] = assay: Induction of apoptosis in human HCT-116 cells assessed as necrotic cells at 1 uM incubated for 48 hrs by annexin-V and propidium iodide staining based flow cytometry analysis (reference value: 0.36 %); type: functional
HCT-116 [23] = assay: Induction of mitochondrial membrane potential loss in human HCT-116 cells assessed as cells with hyperpolarized mitochondria by measuring decrease in J-aggregates red fluorescence intensity at 1 uM incubated for 48 hrs by JC1 staining based flow cytometry analysis (reference value: 86.42 %); type: functional; set-up: scale not given: the % may be the effect or the level left
HCT-116 [24] = assay: Induction of cell cycle arrest in human HCT-116 cells assessed as sub-G1 phase at 1 uM incubated for 48 hrs by propidium iodide based flow cytometry analysis (reference value: 2.1 %); type: functional
HCT-116 [25] = assay: Induction of cell cycle arrest in human HCT-116 cells assessed as G0/G1 phase at 2.5 uM incubated for 48 hrs by propidium iodide based flow cytometry analysis (reference value: 28.2 %); type: functional
HCT-116 [26] = assay: Induction of cell cycle arrest in human HCT-116 cells assessed as G2/M phase at 2.5 uM incubated for 48 hrs by propidium iodide based flow cytometry analysis (reference value: 15.3 %); type: functional
HCT-116 [27] = assay: Induction of apoptosis in human HCT-116 cells assessed as loose cell structure at 0.5 to 2.5 uM incubated for 48 hrs by DAPI staining based fluorescence microscopic analysis; type: functional; details: dose microM 0.5-2.5, time 48.0 hrs; in short: as §2

## O=C(/C=C\Nc1ccc(Cl)cc1)c1nc(-c2ccc(F)cc2)n2ccccc12
BT-474
  IC50: 7.03 µM
HCT-116 [1]
  Activity: 13.3%
HCT-116 [2]
  inhibition: Dose-dependent effect
HCT-116 [3]
  Activity: Active
HCT-116 [4]
  Activity: 2.29%
HCT-116 [5]
  Activity: 0.68%
HCT-116 [6]
  Activity: 76.3%
HCT-116 [7]
  Activity: Active
MDA-MB-231
  IC50: 4.25 µM
B16-F10
  IC50: 11 µM
HCT-116 [8]
  Activity: 20.53%
HCT-116 [9]
  Activity: 9.7%
HCT-116 [10]
  Activity: 38.7%
HCT-116 [11]
  Activity: 6.97%
HCT-116 [12]
  Activity: 13.5%
HCT-116 [13]
  Activity: 7%
HCT-116 [14]
  Activity: Active
HCT-116 [15]
  Activity: Active
HCT-116 [16]
  viability at 1 µM: 85.8%
HCT-116 [17]
  Activity: 1.6%
HCT-116 [18]
  Activity: Dose-dependent effect
HCT-116 [19]
  Activity: 1.2%
HCT-116 [20]
  IC50: 1.21 µM
HCT-116 [21]
  Activity: Active
HCT-116 [22]
  Activity: 3.49%
HCT-116 [23]
  Activity: 78.07%
HCT-116 [24]
  Activity: 1.9%
HCT-116 [25]
  Activity: 41.9%
HCT-116 [26]
  Activity: 15.6%
HCT-116 [27]
  Activity: Active

Source: ChEMBL document CHEMBL4665711, “Synthesis of (Z)-3-(arylamino)-1-(3-phenylimidazo[1,5-a]pyridin-1-yl)prop-2-en-1-ones as potential cytotoxic agents” (Bioorg Med Chem Lett, 2020)
